One data set relates to HepG2. The data set is described as follows: Growth inhibition of human HepG2 cells after 48 hrs by crystal violet assay. Format: functional, cell-based. The note with it: HepG2, 48 h. In short, it runs like this:
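HEP G2 liver cancer cells grown in DMEM with 10% heat-inactivated FBS, penicillin and streptomycin at 37 °C, 5% CO2. Seeded at 5000 cells/well, grown 24 h, then exposed to inhibitors for 48 h. Fixed and stained with 1% crystal violet in 70% ethanol for 30 min, water-washed, solubilized in 1% SDS, read at 550 nm. Cell-free blank subtracted; untreated growth set to 100%. Each concentration tested 8-fold.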

Data set [1] deals with Histone acetyltransferase KAT2B (Homo sapiens, UniProt Q92831). Kind of data set: Inhibition of human recombinant histone acetyltransferase PCAF assessed as CoA-SH activity preincubated for 15 mins by CPM fluorescent assay.
A short description of data set [2]: Octanol-water partition coefficient, log P by HPLC analysis. Format: physicochemical. In a few lines: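 log P determined from the analyte's peak area in each of the two layers.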

Structures are written as SMILES. Bounds are passed on as bounds.

Sequence of Histone acetyltransferase KAT2B (Q92831 whole entry): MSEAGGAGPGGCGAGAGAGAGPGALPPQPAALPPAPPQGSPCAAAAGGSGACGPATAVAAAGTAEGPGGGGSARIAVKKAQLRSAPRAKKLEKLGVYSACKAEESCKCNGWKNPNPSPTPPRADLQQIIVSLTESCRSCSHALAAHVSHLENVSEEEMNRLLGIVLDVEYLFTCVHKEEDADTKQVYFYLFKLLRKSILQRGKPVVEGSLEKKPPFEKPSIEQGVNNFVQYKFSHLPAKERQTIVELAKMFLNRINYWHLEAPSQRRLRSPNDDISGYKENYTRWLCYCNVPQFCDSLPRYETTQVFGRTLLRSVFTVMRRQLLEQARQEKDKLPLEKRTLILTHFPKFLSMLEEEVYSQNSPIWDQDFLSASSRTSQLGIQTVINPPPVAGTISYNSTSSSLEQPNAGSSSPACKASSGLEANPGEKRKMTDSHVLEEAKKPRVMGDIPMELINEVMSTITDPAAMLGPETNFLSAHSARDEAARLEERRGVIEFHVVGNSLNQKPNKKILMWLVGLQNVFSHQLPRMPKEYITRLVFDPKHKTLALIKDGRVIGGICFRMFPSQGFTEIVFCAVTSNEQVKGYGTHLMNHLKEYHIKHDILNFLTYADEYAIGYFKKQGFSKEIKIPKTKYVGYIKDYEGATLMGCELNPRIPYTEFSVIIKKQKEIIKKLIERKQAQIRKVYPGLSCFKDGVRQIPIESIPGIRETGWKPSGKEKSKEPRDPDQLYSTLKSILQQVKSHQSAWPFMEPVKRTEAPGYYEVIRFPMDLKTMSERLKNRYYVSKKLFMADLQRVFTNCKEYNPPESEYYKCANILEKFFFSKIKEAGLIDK

As to `COC(=O)CCn1c(=O)c(Cl)c(Cl)[s+]1[O-]` (stereo unspecified), the results for the IC50 (with HepG2; in data set [1]) were greater than 100 µM and greater than 10 µM, respectively.

Turning to `CCCCCCCCCCCCSc1c(Cl)c(=O)n(CCC(=O)OC)[s+]1[O-]` (stereo unspecified), the IC50 in the data set with HepG2 is greater than 100 µM; in data set [1], greater than 10 µM.

`COC(=O)CCn1sc(Cl)cc1=O` had an IC50 in the data set with HepG2 of 24 µM. In data set [2], this compound gave a logP of 0.69.

As for `CCn1c(=O)c(Cl)c(Cl)[s+]1[O-]` (stereo unspecified), the results for the IC50 (in the data set with HepG2; in data set [1]) were greater than 100 µM and greater than 10 µM, respectively.

Regarding `COC(=O)CCn1sc(Cl)c(C)c1=O`, the IC50 in the data set with HepG2 was 8.6 µM; in data set [1] it was greater than 10 µM.

On to `COC(=O)CCn1sc(Cl)c(Cl)c1=O`, for which the IC50 was found to be 16 µM in the data set with HepG2 and 2.6 µM in data set [1].

In turn, `COC(=O)CCn1c(=O)cc(Cl)[s+]1[O-]` (stereo unspecified) came in with an IC50 in the data set with HepG2 greater than 100 µM. The compound further gave a logP in data set [2] of 0.08.

In the case of `CCn1sc(Cl)c(C)c1=O`, the IC50 in the data set with HepG2 is 9.1 µM; in data set [1] it was greater than 10 µM.

On to `CCCCCCCCCCCCSc1cc(=O)n(CCC(=O)OC)[s+]1[O-]` (stereo unspecified), for which the IC50 in the data set with HepG2 is greater than 100 µM; in data set [1], greater than 10 µM.

In the case of `CCn1sc(Cl)c(Cl)c1=O`, the figures for the IC50 (in the data set on HepG2; in data set [1]) were 12 µM and 2.4 µM, respectively.

Take `CCn1c(=O)c(C)c(Cl)[s+]1[O-]` (stereo unspecified): the IC50 with HepG2 is greater than 100 µM; in data set [1], greater than 10 µM.

For the compound `CCCCCCCCCCCCSc1cc(=O)n(C(C)(C)C)[s+]1[O-]` (stereo unspecified), the values for the IC50 (in the data set on HepG2; in data set [1]) were greater than 50 µM and greater than 10 µM, respectively.

In the case of `CCn1c(=O)cc(Cl)[s+]1[O-]` (stereo unspecified), the IC50 in the data set with HepG2 was greater than 100 µM; in data set [1] it was greater than 10 µM.

On to `CCn1sc(Cl)cc1=O`, for which, in the data set with HepG2, the IC50 worked out at 12 µM.

In the case of `CC(C)(C)n1c(=O)cc(Cl)[s+]1[O-]` (stereo unspecified), the IC50 was 27 µM with HepG2 and greater than 10 µM in data set [1].

On to `COC(=O)CCn1c(=O)c(C)c(Cl)[s+]1[O-]` (stereo unspecified), for which the IC50 in the data set with HepG2 is greater than 100 µM; in data set [1], greater than 10 µM.

Usually IC50 stands for the concentration that inhibits the measured activity by half. As a reminder, the logP is a log measure of how a compound divides between an organic and an aqueous phase. A low value points to lower lipophilicity.

These data come from ChEMBL document CHEMBL1155178, “Reactivity of isothiazolones and isothiazolone-1-oxides in the inhibition of the PCAF histone acetyltransferase” (Eur J Med Chem, 2009).
